Measured values as given in ChEMBL document CHEMBL1131637, “Novel and selective 5-HT2C/2B receptor antagonists as potential anxiolytic agents: synthesis, quantitative structure-activity relationships, and molecular modeling of substituted 1-(3-pyridylcarbamoyl)indolines” (J Med Chem, 1998).

What was measured:
[1] = biological target: 5-hydroxytryptamine receptor 2A (Homo sapiens, UniProt P28223); assay: Binding affinity towards human 5-hydroxytryptamine 2A receptor expressed in HEK 293 cells using [3H]ketanserin as radioligand; type: cell-based, HEK293
5-hydroxytryptamine receptor 2A, sequence (P28223 whole entry): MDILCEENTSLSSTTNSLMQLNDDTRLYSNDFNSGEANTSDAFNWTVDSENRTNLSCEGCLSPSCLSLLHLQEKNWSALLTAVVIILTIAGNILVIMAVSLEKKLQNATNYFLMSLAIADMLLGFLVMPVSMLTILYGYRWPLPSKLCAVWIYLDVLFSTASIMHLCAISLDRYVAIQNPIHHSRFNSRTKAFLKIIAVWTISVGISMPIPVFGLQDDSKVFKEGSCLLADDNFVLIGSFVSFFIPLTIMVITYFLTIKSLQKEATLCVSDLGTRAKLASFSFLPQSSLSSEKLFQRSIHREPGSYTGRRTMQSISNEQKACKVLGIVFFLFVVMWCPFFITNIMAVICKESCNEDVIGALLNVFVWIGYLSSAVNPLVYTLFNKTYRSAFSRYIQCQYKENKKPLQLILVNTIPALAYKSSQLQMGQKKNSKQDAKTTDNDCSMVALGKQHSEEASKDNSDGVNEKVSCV
Procedure, shortened: (§1)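 Radioligand binding on human cloned receptors stably expressed in HEK 293 cells; 5-HT2A labelled with [3H]ketanserin, 5-HT2B with [3H]-5-HT. Values are means of at least two determinations, each within 0.2 log unit of the mean.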

[2] = biological target: T1, 5-hydroxytryptamine receptor 2C (Homo sapiens, UniProt P28335); assay: Binding affinity towards cloned human 5-hydroxytryptamine 2C receptor expressed in HEK 293 cells using [3H]mesulergine as radioligand; type: cell-based, HEK293
T1 sequence (P28335 whole entry): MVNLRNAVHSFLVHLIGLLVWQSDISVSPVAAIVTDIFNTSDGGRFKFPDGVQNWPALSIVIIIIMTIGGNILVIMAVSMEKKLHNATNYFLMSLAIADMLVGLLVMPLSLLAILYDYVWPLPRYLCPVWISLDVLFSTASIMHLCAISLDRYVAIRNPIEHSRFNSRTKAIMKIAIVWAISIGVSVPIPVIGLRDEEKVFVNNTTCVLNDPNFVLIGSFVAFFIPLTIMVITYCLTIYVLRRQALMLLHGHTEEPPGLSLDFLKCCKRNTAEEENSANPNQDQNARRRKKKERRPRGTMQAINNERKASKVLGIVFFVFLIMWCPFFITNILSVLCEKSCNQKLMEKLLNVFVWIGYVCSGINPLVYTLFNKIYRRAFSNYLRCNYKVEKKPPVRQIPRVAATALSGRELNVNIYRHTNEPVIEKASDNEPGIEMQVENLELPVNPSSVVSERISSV

Rattus norvegicus [3] = assay: Percentage change punished lever presses from mean score on 6-8 rats(P<0.001) at 0.2 mg/kg po1h pretest; type: functional
Rattus norvegicus [4] = assay: Percentage change punished lever presses from mean score on 6-8 rats(P<0.001) at 0.5 mg/kg po1h pretest; type: functional
Rattus norvegicus [5] = assay: Percentage change punished lever presses from mean score on 6-8 rats(P<0.001) at 10 mg/kg po1h pretest; type: functional
Rattus norvegicus [6] = assay: Percentage change punished lever presses from mean score on 6-8 rats(P<0.001) at 1 mg/kg po1h pretest; type: functional
Rattus norvegicus [7] = assay: Percentage change punished lever presses from mean score on 6-8 rats(P<0.001) at 20 mg/kg po1h pretest; type: functional
Rattus norvegicus [8] = assay: Percentage change punished lever presses from mean score on 6-8 rats(P<0.001) at 2 mg/kg po1h pretest; type: functional
Rattus norvegicus [9] = assay: Percentage change punished lever presses from mean score on 6-8 rats(P<0.001) at 5 mg/kg po1h pretest; type: functional
Rattus norvegicus [10] = assay: Percentage change unpunished lever presses from mean score on 6-8 rats at 0.2 mg/kg po1h pretest; type: functional
Rattus norvegicus [11] = assay: Percentage change unpunished lever presses from mean score on 6-8 rats at 0.5 mg/kg po1h pretest; type: functional
Rattus norvegicus [12] = assay: Percentage change unpunished lever presses from mean score on 6-8 rats at 10 mg/kg po1h pretest; type: functional
Rattus norvegicus [13] = assay: Percentage change unpunished lever presses from mean score on 6-8 rats at 1 mg/kg po1h pretest; type: functional
Rattus norvegicus [14] = assay: Percentage change unpunished lever presses from mean score on 6-8 rats at 20 mg/kg po1h pretest; type: functional
Rattus norvegicus [15] = assay: Percentage change unpunished lever presses from mean score on 6-8 rats at 2 mg/kg po1h pretest; type: functional
Rattus norvegicus [16] = species: Rattus norvegicus; assay: The dose required to reverse […]- induced hypolocomotion in rat by 50 %; type: functional; conditions: ip, 0.5 h, read-out: ID50 (the source's name)
Rattus norvegicus [17] = assay: Percentage change unpunished lever presses from mean score on 6-8 rats(P<0.05) at 0.1 mg/kg po1h pretest; type: functional
Rattus norvegicus [18] = assay: Percentage change unpunished lever presses from mean score on 6-8 rats(P<0.01) at 5 mg/kg po1h pretest
Rattus norvegicus [19] = assay: Percentage change punished lever presses from mean score on 6-8 rats at 0.5 mg/kg po1h pretest; type: functional
Rattus norvegicus [20] = assay: Percentage change punished lever presses from mean score on 6-8 rats(P<0.01) at 5 mg/kg po1h pretest; type: functional
Rattus norvegicus [21] = assay: Percentage change unpunished lever presses from mean score on 6-8 rats at 5 mg/kg po1h pretest; type: functional
Rattus norvegicus [22] = assay: Percentage change unpunished lever presses from mean score on 6-8 ratsP<0.01) at 1 mg/kg po1h pretest; type: functional
Rattus norvegicus [23] = assay: Percentage change unpunished lever presses from mean score on 6-8 ratsP<0.05)at 2 mg/kg po1h pretest; type: functional
[24] = biological target: 5-hydroxytryptamine receptor 2B (Homo sapiens, UniProt P41595); assay: Binding affinity towards cloned human 5-hydroxytryptamine 2B receptor expressed in HEK 293 cells using [3H]5-HT as radioligand; type: cell-based, HEK293; procedure, shortened: as §1
5-hydroxytryptamine receptor 2B, sequence (P41595 whole entry): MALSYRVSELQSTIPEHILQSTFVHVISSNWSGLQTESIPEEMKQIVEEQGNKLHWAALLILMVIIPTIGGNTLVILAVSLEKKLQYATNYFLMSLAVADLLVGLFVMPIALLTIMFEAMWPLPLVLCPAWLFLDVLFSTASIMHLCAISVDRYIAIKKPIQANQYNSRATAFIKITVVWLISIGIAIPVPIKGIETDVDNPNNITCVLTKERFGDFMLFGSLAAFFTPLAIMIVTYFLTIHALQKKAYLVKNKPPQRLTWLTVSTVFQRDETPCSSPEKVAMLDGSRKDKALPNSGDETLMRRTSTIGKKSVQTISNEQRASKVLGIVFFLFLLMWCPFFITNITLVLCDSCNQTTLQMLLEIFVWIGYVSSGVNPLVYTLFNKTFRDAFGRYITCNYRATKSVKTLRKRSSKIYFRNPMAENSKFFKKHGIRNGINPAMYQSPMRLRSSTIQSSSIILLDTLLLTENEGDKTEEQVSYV

Row | SMILES | Ki [1] | Ki [2] | also measured
1 | COc1cc2c(cc1C(F)(F)F)N(C(=O)Nc1cccnc1)CC2 | 1000 nM | 10 nM | Change (Rattus norvegicus [3]): 26%; Change (Rattus norvegicus [4]): 36%; Change (Rattus norvegicus [5]): 63%; Change (Rattus norvegicus [6]): 28%; Change (Rattus norvegicus [7]): 62%; Change (Rattus norvegicus [8]): 34%; Change (Rattus norvegicus [9]): 37%; Change (Rattus norvegicus [10]): 2%; Change (Rattus norvegicus [11]): 2%; Change (Rattus norvegicus [12]): 0%; Change (Rattus norvegicus [13]): -2%; Change (Rattus norvegicus [14]): -1%; Change (Rattus norvegicus [15]): 3%; ED50 (Rattus norvegicus [16]): 0.8 mg/kg; Change (Rattus norvegicus [17]): 8%; Change (Rattus norvegicus [18]): 8%
2 | CSc1cc2c(cc1C(F)(F)F)N(C(=O)Nc1cccnc1)CC2 |  |  | Change (Rattus norvegicus [19]): 6%; Change (Rattus norvegicus [5]): 46%; Change (Rattus norvegicus [6]): 30%; Change (Rattus norvegicus [7]): 76%; Change (Rattus norvegicus [8]): 36%; Change (Rattus norvegicus [20]): 38%; Change (Rattus norvegicus [11]): 3%; Change (Rattus norvegicus [12]): -2%; Change (Rattus norvegicus [14]): 0%; Change (Rattus norvegicus [21]): 2%; Change (Rattus norvegicus [22]): 10%; Change (Rattus norvegicus [23]): 4%; ED50 (Rattus norvegicus [16]): 1.2 mg/kg
3 | O=C(Nc1cccnc1)N1CCc2ccc(C(F)(F)F)cc21 | 501 nM | 50.1 nM | 
4 | CSc1cc2c(cc1I)N(C(=O)Nc1cccnc1)CC2 | 501 nM | 2 nM | ED50 (Rattus norvegicus [16]): 3.2 mg/kg
5 | CCSc1cc2c(cc1C(F)(F)F)N(C(=O)Nc1cccnc1)CC2 | 3160 nM | 3.16 nM | ED50 (Rattus norvegicus [16]): 4.4 mg/kg; Ki [24]: 10 nM
6 | O=C(Nc1cccnc1)N1CCc2cc(Cl)ccc21 | 2510 nM | 79.4 nM | 
7 | O=C(Nc1cccnc1)N1CCc2cc(OCC3CC3)c(C(F)(F)F)cc21 | 3980 nM | 20 nM | 
8 | CSc1cc2c(cc1Br)CCN2C(=O)Nc1cccnc1 | 2510 nM | 50.1 nM | 
9 | O=C(Nc1cccnc1)N1CCc2cc(Br)cc([N+](=O)[O-])c21 | 3980 nM | 316 nM | 
10 | Cc1cc2c(cc1I)N(C(=O)Nc1cccnc1)CC2 | 63.1 nM | 3.16 nM | 
11 | O=C(Nc1cccnc1)N1CCc2cc(Cl)c(C(F)(F)F)cc21 | 158 nM | 6.31 nM | 
12 | O=C(Nc1cccnc1)N1CCc2cc(-c3ccccc3)ccc21 | 5010 nM | 126 nM | 
13 | CCCc1cc2c(cc1Cl)N(C(=O)Nc1cccnc1)CC2 | 1260 nM | 20 nM | 
14 | CSc1cc2c(cc1OC(F)(F)F)N(C(=O)Nc1cccnc1)CC2 | 3160 nM | 25.1 nM | 
15 | O=C(Nc1cccnc1)N1CCc2cc(Cl)c(Cl)cc21 | 251 nM | 7.94 nM | 
16 | CC(C)(C)c1cc2c(cc1Cl)N(C(=O)Nc1cccnc1)CC2 | 631 nM | 20 nM | Ki [24]: 158 nM
17 | CSc1ccc2c(c1)CCN2C(=O)Nc1cccnc1 | 3980 nM | 39.8 nM | 
18 | O=C(Nc1cccnc1)N1CCc2c(Cl)cccc21 | 3980 nM | 501 nM | 
19 | O=C(Nc1cccnc1)N1CCc2ccc(Cl)cc21 | 794 nM | 50.1 nM | 
20 | COC(=O)c1cc2c(cc1Cl)N(C(=O)Nc1cccnc1)CC2 | 6310 nM | 31.6 nM | ED50 (Rattus norvegicus [16]): 16 mg/kg
21 | CC(C)Oc1cc2c(cc1Cl)N(C(=O)Nc1cccnc1)CC2 | > 6310 nM | 15.8 nM | ED50 (Rattus norvegicus [16]): 4 mg/kg
22 | O=C(Nc1cccnc1)N1CCc2cc(-c3ccccc3)c(Cl)cc21 | 3980 nM | 126 nM | 
23 | CC(C)c1ccc2c(c1)CCN2C(=O)Nc1cccnc1 | 2000 nM | 79.4 nM | 
24 | CC(C)Sc1cc2c(cc1C(F)(F)F)N(C(=O)Nc1cccnc1)CC2 | 5010 nM | 31.6 nM | 
25 | CN(C)c1ccc2c(c1)CCN2C(=O)Nc1cccnc1 | > 6310 nM | 316 nM | 
26 | Cc1ccc2c(c1)CCN2C(=O)Nc1cccnc1 | 5010 nM | 158 nM | 
